Measured values reported in publication PMC7614192 (Biomedicine & pharmacotherapy = Biomedecine & …, 2022).

Columns and labels:
[1] = system: primary human lymphocytes; details: primary human lymphocytes in vitro; cited from earlier work
[2] = system: mouse model of multiple sclerosis; details: oral application; cited from earlier work
[3] = system: activated human PBMC / T lymphocytes; assay: Apoptosis and necrosis by annexin V and propidium iodide staining; type: cell-based; details: cyclotides, annexin V-FITC/PI, n = 3
Method in brief: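 Donor PBMC (2 × 10^5) in RPMI 1640 with 10% heat-inactivated FBS and 2 mM L-glutamine at 37 °C, 5% CO2. Activated with anti-CD3 (HIT3) and anti-CD28 (28.6), 100 ng/mL each, then exposed to test compound. Annexin V-FITC/PI double staining by flow cytometry, normalised to the stimulated control. Camptothecin was the apoptosis control and Triton X-100 (0.5%) the necrosis control. Mean ± SD, n = 3, ANOVA/Dunnett.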

[4] = system: CD107a on CD8+ T cells; assay: CD8+ T cell degranulation; type: cell-based, human; details: cyclotides; activated PBMC 24 h, PMA/ionomycin 4 h, MFI of CD107a, n = 3
Method in brief: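 Anti-CD3/anti-CD28 (100 ng/mL each) activated PBMC (2 × 10^5) were treated with test compound, CsA (4.16 μM) or camptothecin (300 μM) for 24 h. They were then restimulated with PMA (50 ng/mL) and ionomycin (500 ng/mL) for 4 h. Staining used CD107a-PE with GolgiStop, read by flow cytometry. CD107a MFI is expressed relative to the stimulated control. n = 3.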

[5] = system: activated human PBMC / T lymphocytes; assay: Cell cycle progression by DNA content; type: cell-based; details: cyclotides, 72 h, PI staining, n = 3
Method in brief: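 PBMC were activated with anti-CD3/anti-CD28 (100 ng/mL each) and incubated 72 h with test compound or CsA. Cells were washed, fixed and permeabilised in 70% ice-cold ethanol, then stained with PI plus RNase. Flow cytometry gave the share of living lymphocytes in each cell-cycle phase, reported as mean of three independent experiments.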

[6] = system: activated human primary T cells (PBMC); assay: Cell division tracking using CFSE; type: cell-based; details: cyclotides, anti-CD3/anti-CD28 stimulated human PBMC, 72 h, n = 3
Method in brief: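 PBMC at 5 × 10^6 cells/mL in PBS were labelled with CFSE (5 mM stock diluted 1/1000) for 10 min at 37 °C, and labelling was stopped by washing in complete medium. Cells (2 × 10^5) were activated with anti-CD3/anti-CD28 (100 ng/mL each) and cultured 72 h with test compound or CsA 4.16 μM. Proliferating cells were read by flow cytometry and normalised to the stimulated control. Mean ± SD, n = 3.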

[7] = system: CD25 on T lymphocytes; assay: CD25 activation marker detection; type: cell-based, human; details: cyclotides; activated PBMC, 24 h, n = 3
Method in brief: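 PBMC (2 × 10^5) were stimulated with anti-CD3/anti-CD28 mAbs (100 ng/mL each) and exposed to test compound for 24 h. Controls were CsA 4.16 μM and camptothecin 300 μM. Stained with anti-CD25-PE plus anti-CD4-APC and read by flow cytometry. Result is the percentage of CD4+ and CD4− T cells expressing CD25, relative to the untreated stimulated control. n = 3, ANOVA/Dunnett.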

Row | Substance | effect on T cell proliferation [1] | clinical scores [2] | concentration with significant increase in the number of apoptotic cells [3] [µM] | concentration with significant rise in degranulation levels (CD107a) [4] [µM] | concentration with significant reduction in the number of cells in the G2-phase [5] [µM] | concentration with significant reduction in T cell proliferation [6] [µM] | concentration with significant reduction in CD107a levels [4] [µM] | concentration with significant reduction of CD25 expression [7] [µM] | concentration with significant induction of necrosis [3] [µM]
1 | T20K (GLPVCGETCVGGTCNTPGCKCSWPVCTRN; not fully specified; Kalata-B1 cyclic backbone; UniProt P56254 89-117, looked up, variant T20K) | inhibition of T cell proliferation | significant delay and reductions in clinical scores |  |  |  |  |  |  | 
2 | c-CGESCVFIPCFSSVIGCSCKNKVCYRNGVIP (bicyclic or more) [caripe 12] |  |  | 30 | 3 | 30 | 30 |  |  | 
3 | c-CGESCVFIPCFSTVIGCSCKNKVCYRNGVIP (bicyclic or more) [caripe 10] |  |  | 10 |  | 10 | 10 | 10 | 10 | 
4 | c-CGESCVFIPCFTSVFGCSCKDKVCYRNGIP (bicyclic or more) [caripe 13] |  |  |  |  |  | 30 |  |  | 30
5 | c-CGESCVFIPCISTVIGCSCKKKVCYRNGVIP (bicyclic or more) [caripe 11] |  |  | 10 | 3 | 30 | 30 |  |  | 
6 | c-CGESCVFIPCITAAIGCSCKKKVCYRNGVIP (bicyclic or more) [caripe 8] |  |  |  | 3 | 30 | 10 | 10 | 10 | 10
7 | cyclo-CGESCVFIPCTVTALLGCSCKNKVCYRNGIP (bicyclic or more) [caripe 7] |  |  |  |  | 10 | 10 | 10 | 10 | 3
